Measured values as given in ChEMBL document CHEMBL1949660 (Bioorg Med Chem Lett, 2012).
pEC50, pIC50, pKi: −log10 of the molar value. Values belong to the molecule of their own block, whether it stands above or below them.

Tests used:
Histamine H3 receptor [1] = target: T1, Histamine H3 receptor (Homo sapiens, UniProt Q9Y5N1); experiment: Displacement of [3H]NAMH from human histamine H3 receptor expressed in CHO cells; assay type: cell-based
Procedure, shortened: (§1)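 Radioligand displacement of [³H]NAMH from membranes isolated from CHO cells transfected with cloned human H₃ or rat H₃ receptors.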

Histamine H3 receptor [2] = target: Histamine H3 receptor (Rattus norvegicus, UniProt Q9QYN8); experiment: Displacement of [3H]NAMH from rat histamine H3 receptor expressed in CHO cells; assay type: cell-based; procedure, shortened: as §1
Cytochrome P450 2D6 = Cytochrome P450 2D6 (Homo sapiens, UniProt P10635); experiment: Inhibition of CYP2D6; assay type: ADME
Histamine H3 receptor [3] = target: T1, Histamine H3 receptor; experiment: Inverse agonist activity at human histamine H3 receptor assessed as inhibition of R-alpha-methylhistamine-induced [35S]GTPgammaS binding; assay type: functional
Cytochrome P450 3A4 = Cytochrome P450 3A4 (Homo sapiens, UniProt P08684); experiment: Inhibition of CYP3A4; assay type: ADME
[4] = target: Histamine H2 receptor (Homo sapiens) (UniProt P25021); experiment: Inhibition of human histamine H2 receptor at 10 uM
[5] = Half life in rat liver microsomes; assay type: ADME, Microsome
[6] = Half life in dog liver microsomes; assay type: ADME, Canis lupus familiaris, Microsome
[7] = Half life in monkey liver microsomes; assay type: ADME, Macaca mulatta, Microsome; settings: rhesus monkey
[8] = Volume of distribution in rat at 1 mg/kg, iv; assay type: ADME, organism-based; parameters: dose 1 mg/kg, route intravenous; settings: in vivo
Procedure, shortened: (§2)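 Rat PK: iv dose with vehicle 3% DMSO, 30% solutol, 67% phosphate buffered saline. Oral 5 mg/kg dose with vehicle 50% Tween 80, 40% propylene carbonate, 10% propylene glycol.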

[9] = Aqueous solubility of the compound at pH 2; assay type: physicochemical; settings: aqueous medium
[10] = target: Voltage-gated inwardly rectifying potassium channel KCNH2 (Homo sapiens, UniProt Q12809); experiment: Inhibition of human Erg by patch clamp assay
Cytochrome P450 1A2 = target: T2, Cytochrome P450 1A2 (Homo sapiens, UniProt P05177); experiment: Inhibition of CYP1A2; assay type: ADME
T2 sequence (P05177 whole entry): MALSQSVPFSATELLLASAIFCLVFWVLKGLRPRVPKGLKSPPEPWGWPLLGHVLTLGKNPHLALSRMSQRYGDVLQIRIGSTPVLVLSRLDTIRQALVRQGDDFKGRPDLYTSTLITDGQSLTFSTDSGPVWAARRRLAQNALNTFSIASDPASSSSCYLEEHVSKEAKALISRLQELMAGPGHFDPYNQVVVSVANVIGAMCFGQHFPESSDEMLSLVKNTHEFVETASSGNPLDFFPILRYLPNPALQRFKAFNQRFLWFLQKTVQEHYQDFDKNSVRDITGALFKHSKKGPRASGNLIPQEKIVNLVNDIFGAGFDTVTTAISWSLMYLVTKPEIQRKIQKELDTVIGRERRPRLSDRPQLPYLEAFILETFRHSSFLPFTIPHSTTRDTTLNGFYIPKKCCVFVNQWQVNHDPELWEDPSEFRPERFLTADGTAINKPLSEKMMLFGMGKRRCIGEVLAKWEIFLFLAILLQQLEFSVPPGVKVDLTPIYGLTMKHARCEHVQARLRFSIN

[11] = Drug uptake in rat brain at 5 mg/kg, po measured after 6 hrs; assay type: ADME, organism-based; parameters: dose 5 mg/kg, route oral; settings: read-out: Drug uptake
Procedure, shortened: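 Rats given 5 mg/kg po in 50% Tween 80, 40% propylene carbonate, 10% propylene glycol. Brain concentration determined 6 h after dosing.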

[12] = Ratio drug uptake in brain to plasma of rat at 10 mg/kg, ip measured after 6 hrs; assay type: ADME, organism-based; parameters: dose 10 mg/kg, route intraperitoneal; settings: read-out: BPR
[13] = Oral bioavailability in rat at 5 mg/kg; assay type: ADME, organism-based; settings: in vivo; procedure, shortened: as §2
[14] = target: Histamine H1 receptor (Homo sapiens) (UniProt P35367); experiment: Inhibition of human histamine H1 receptor at 10 uM
[15] = Aqueous solubility of the compound at pH 7.4; assay type: physicochemical; settings: aqueous medium
[16] = Apparent permeability across human Caco2 cells; assay type: ADME, cell-based; settings: Caco-2
Cytochrome P450 2C9 = Cytochrome P450 2C9 (Homo sapiens, UniProt P11712); experiment: Inhibition of CYP2C9; assay type: ADME
Cytochrome P450 2C19 = Cytochrome P450 2C19 (Homo sapiens, UniProt P33261); experiment: Inhibition of CYP2C19; assay type: ADME
[17] = Half life in rat at 1 mg/kg, iv; assay type: ADME, organism-based; parameters: dose 1 mg/kg, route intravenous; settings: in vivo; procedure, shortened: as §2
[18] = Clearance in rat at 1 mg/kg, iv; assay type: ADME, organism-based; parameters: dose 1 mg/kg, route intravenous; settings: in vivo; procedure, shortened: as §2
[19] = Half life in human liver microsomes; assay type: ADME, Microsome
[20] = Cmax in rat at 5 mg/kg, po; assay type: ADME, organism-based; parameters: dose 5 mg/kg, route oral; settings: in vivo
[21] = target: Histamine H4 receptor (Homo sapiens) (UniProt Q9H3N8); experiment: Inhibition of human histamine H4 receptor at 10 uM
[22] = target: Sodium-dependent dopamine transporter (Homo sapiens) (UniProt Q01959); experiment: Inhibition of DAT at 10 uM
Sequence of Sodium-dependent dopamine transporter (Homo sapiens) (Q01959 whole entry): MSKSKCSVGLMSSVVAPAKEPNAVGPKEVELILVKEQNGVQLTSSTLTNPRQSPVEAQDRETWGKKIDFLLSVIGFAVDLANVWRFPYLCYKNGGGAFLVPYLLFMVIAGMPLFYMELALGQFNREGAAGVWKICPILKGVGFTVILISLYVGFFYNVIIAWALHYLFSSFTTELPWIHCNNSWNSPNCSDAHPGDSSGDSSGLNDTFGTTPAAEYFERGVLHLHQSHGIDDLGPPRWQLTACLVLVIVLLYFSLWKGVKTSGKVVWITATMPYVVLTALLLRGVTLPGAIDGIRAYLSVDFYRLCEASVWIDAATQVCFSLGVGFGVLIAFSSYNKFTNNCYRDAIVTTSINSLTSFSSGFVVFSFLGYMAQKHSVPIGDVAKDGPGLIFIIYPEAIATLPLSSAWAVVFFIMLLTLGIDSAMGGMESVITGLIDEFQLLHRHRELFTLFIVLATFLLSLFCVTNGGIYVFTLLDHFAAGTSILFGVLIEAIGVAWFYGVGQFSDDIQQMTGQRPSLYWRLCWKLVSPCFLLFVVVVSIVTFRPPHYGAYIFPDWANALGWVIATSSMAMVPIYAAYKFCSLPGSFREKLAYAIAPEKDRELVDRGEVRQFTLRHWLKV

Sequence of Histamine H3 receptor (Rattus norvegicus, UniProt Q9QYN8) (Q9QYN8 whole entry): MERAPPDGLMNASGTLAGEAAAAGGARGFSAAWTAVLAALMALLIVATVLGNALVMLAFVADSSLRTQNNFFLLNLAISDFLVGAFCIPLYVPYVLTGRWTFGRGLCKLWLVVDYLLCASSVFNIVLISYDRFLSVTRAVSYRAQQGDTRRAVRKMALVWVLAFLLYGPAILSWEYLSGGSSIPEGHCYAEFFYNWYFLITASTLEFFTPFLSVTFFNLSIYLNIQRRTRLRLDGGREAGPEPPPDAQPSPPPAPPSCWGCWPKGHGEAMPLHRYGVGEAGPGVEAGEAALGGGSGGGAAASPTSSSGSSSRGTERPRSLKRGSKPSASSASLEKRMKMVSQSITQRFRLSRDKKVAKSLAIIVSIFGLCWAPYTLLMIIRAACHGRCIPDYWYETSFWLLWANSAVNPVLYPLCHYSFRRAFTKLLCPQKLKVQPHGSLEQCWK
T1 sequence (Q9Y5N1 whole entry): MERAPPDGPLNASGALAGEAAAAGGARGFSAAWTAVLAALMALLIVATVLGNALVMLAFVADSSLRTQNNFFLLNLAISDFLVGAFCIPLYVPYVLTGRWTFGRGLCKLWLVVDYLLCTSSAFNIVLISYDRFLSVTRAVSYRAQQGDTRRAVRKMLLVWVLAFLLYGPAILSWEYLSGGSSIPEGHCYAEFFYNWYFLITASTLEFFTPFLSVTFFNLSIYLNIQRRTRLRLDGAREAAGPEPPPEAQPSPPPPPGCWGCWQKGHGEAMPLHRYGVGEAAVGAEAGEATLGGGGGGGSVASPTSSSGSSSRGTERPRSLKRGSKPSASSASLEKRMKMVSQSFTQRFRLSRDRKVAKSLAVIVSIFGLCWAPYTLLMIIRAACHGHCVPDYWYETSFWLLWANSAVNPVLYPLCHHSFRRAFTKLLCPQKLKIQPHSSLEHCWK
Sequence of Histamine H1 receptor (Homo sapiens) (P35367 whole entry): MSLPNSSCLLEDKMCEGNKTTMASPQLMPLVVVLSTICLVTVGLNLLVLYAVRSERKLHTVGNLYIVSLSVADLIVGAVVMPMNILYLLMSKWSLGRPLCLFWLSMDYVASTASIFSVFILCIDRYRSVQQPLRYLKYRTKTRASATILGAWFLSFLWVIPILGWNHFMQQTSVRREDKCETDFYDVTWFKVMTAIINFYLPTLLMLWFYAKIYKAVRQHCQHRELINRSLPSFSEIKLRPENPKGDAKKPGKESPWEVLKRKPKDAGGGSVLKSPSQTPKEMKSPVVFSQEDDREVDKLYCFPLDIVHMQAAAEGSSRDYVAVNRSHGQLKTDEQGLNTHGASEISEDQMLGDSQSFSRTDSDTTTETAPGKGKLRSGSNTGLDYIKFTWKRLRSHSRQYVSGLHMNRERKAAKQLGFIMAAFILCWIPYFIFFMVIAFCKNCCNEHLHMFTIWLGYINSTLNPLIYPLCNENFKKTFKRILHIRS
Sequence of Voltage-gated inwardly rectifying potassium channel KCNH2 (Q12809 whole entry): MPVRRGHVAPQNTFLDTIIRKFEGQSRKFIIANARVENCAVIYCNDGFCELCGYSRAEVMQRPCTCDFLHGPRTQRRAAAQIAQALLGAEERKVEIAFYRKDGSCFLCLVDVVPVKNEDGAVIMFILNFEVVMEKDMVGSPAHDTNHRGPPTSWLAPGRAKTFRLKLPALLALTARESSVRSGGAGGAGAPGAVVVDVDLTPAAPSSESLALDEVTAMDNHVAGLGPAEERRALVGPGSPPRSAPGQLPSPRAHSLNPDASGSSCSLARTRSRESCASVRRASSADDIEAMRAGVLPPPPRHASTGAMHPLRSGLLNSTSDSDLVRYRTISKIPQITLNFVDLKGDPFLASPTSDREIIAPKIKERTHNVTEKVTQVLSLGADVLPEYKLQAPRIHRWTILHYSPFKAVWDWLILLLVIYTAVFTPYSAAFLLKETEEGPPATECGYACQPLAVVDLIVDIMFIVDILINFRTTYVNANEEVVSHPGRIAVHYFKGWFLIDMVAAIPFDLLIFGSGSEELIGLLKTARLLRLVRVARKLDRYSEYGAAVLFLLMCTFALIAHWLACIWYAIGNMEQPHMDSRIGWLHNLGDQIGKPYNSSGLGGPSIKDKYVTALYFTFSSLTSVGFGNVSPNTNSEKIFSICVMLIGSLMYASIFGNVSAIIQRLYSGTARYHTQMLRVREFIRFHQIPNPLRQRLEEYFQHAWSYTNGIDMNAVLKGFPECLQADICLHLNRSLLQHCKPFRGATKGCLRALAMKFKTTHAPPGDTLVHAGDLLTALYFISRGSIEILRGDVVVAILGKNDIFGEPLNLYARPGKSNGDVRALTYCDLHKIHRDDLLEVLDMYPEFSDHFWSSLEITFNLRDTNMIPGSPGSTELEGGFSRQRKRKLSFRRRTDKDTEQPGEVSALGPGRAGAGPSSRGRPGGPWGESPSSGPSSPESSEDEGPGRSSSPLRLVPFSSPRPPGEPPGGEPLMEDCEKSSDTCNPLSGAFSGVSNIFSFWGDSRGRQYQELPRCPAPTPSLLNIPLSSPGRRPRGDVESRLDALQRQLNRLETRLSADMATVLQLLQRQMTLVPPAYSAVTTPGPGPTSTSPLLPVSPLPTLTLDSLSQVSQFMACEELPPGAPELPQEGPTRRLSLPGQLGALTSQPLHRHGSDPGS
Sequence of Histamine H2 receptor (Homo sapiens) (P25021 whole entry): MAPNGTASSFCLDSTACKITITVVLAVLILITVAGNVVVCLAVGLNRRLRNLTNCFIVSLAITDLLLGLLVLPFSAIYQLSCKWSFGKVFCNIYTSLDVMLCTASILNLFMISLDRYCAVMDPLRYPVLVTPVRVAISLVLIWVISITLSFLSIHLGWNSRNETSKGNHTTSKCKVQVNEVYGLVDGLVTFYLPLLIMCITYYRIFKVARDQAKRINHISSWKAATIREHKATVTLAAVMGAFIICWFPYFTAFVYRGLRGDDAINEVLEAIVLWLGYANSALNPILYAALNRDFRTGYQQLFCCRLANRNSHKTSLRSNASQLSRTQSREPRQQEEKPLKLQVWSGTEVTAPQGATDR
Sequence of Cytochrome P450 2C19 (P33261 whole entry): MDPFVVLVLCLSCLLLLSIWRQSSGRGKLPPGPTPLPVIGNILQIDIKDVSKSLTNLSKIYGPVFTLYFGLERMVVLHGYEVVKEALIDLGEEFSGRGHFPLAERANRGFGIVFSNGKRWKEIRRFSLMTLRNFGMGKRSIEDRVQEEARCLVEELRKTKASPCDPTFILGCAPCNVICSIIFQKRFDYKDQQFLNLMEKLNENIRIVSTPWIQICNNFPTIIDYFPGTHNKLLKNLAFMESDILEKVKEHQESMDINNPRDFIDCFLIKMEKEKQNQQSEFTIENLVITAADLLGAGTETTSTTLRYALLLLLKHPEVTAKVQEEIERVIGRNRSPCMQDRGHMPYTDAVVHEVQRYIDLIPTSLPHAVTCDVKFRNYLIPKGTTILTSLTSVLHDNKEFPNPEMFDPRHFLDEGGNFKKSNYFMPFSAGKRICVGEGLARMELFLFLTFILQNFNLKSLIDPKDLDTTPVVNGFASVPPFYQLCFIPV
Sequence of Cytochrome P450 2C9 (P11712 whole entry): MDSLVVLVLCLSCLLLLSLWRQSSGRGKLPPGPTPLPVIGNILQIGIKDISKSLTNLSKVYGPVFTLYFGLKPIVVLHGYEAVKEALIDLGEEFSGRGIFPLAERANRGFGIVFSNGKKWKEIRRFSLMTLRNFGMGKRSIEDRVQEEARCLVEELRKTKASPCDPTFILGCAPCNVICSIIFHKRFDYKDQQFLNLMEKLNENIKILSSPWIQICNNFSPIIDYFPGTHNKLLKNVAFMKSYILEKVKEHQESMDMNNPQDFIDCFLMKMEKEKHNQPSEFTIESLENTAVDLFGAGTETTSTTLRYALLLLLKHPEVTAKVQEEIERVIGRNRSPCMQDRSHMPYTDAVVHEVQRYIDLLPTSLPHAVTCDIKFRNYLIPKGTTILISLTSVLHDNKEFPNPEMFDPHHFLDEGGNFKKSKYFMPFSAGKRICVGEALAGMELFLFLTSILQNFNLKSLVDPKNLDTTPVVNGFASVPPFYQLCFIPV
Sequence of Cytochrome P450 2D6 (P10635 whole entry): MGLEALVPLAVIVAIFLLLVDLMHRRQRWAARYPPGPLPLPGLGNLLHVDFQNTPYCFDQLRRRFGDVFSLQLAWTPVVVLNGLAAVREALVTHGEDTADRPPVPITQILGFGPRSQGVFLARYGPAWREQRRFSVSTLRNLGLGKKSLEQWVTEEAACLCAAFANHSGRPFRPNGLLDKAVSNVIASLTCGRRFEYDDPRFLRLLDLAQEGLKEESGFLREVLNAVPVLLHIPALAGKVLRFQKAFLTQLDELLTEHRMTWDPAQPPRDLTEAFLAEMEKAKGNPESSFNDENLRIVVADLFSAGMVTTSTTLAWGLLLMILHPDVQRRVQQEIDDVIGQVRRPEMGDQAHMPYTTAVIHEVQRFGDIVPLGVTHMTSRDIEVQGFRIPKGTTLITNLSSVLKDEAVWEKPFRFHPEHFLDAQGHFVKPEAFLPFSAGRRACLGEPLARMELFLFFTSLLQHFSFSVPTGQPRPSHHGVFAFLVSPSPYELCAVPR

pKi (Histamine H3 receptor [1]): 8.36
pKi (Histamine H3 receptor [2]): 8.20
SMILES: Cc1cc(=O)[nH]nc1-c1ccc(OC2CCN(C3CCC3)CC2)cc1

pKi (Histamine H3 receptor [1]): 8.43
pKi (Histamine H3 receptor [2]): 8.17
SMILES: O=C1CCC(c2ccc(OC3CCN(C4CCC4)CC3)cc2)=NN1

pKi (Histamine H3 receptor [1]): 7.59
pKi (Histamine H3 receptor [2]): 7.29
SMILES: O=c1ccc(-c2ccc(OC3CCN(C4CCCC4)CC3)nc2)n[nH]1

pIC50 (Cytochrome P450 2D6): < 4.52
pEC50 (Histamine H3 receptor [3]): 8.96
pIC50 (Cytochrome P450 3A4): < 4.52
inhibition [4]: < 10%
half-life [5]: > 40 min
half-life [6]: > 40 min
half-life [7]: > 40 min
Vd [8]: 2.5 L/kg
solubility [9]: > 1000 µg/mL
pIC50 (Cytochrome P450 1A2): < 4.52
concentration at 6 h [11]: 1400 nM
Kp at 6 h [12]: 1.9
bioavailability [13]: 35%
inhibition [14]: < 10%
solubility [15]: > 1000 µg/mL
Papp [16]: 16.5 ×10⁻⁶ cm/s
pIC50 (Cytochrome P450 2C9): < 4.52
pIC50 (Cytochrome P450 2C19): < 4.52
half-life [17]: 138 min
pKi (Histamine H3 receptor [1]): 8.72
clearance [18]: 13 mL/min/kg
half-life [19]: > 40 min
pKi (Histamine H3 receptor [2]): 8.66
Cmax [20]: 441 ng/mL
inhibition [21]: < 10%
inhibition [22]: 63%
SMILES: O=c1ccc(-c2ccc(OC3CCN(C4CCC4)CC3)cc2)n[nH]1
pIC50 [10]: 5.10

pKi (Histamine H3 receptor [1]): 8.29
pKi (Histamine H3 receptor [2]): 8.15
SMILES: O=c1ccc(-c2ccc(OC3CCN(C4CCCC4)CC3)cc2)n[nH]1
